Experimental data as given in ChEMBL document CHEMBL1138546, “Synthesis and antimalarial activity of hydroxyethylpiperazine derivatives” (Eur J Med Chem, 2009).
≈ marks a conversion by molar mass, not a printed value.

Experiments:
[1] = Cytotoxicity against mouse J774 cells assessed as cell viability at 100 ug/ml after 24 hrs by MTT assay; type: cell-based; conditions: read-out: Activity
In short: (§1)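 Murine J774 monocyte/macrophages seeded at 2×10^6 cells/well, left 1 h at 37 °C, 5% CO2 in RPMI 1640 with 10% fetal bovine serum, 2 mM L-glutamine, 25 µg/ml gentamicin, pH 7.4. Adherent cells exposed to compounds (0.1–100 µg/ml) for 20 h, then MTT (5 mg/ml) added for 4 h. Formazan dissolved in DMSO, absorbance read at 540 nm. Result given as percent viability.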

[2] = Cytotoxicity against mouse J774 cells assessed as cell viability at 0.1 ug/ml after 24 hrs by MTT assay; type: cell-based; conditions: read-out: Activity; in short: as §1
[3] = tested on: Plasmodium falciparum; assay: Antimalarial activity after 24 hrs against chloroquine-resistant Plasmodium falciparum W2 by [3H]hypoxanthine uptake; type: functional, organism-based
In short: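 P. falciparum cultured in human O+ erythrocytes, 5% hematocrit, RPMI 1640 plus 10% human plasma. Sorbitol-synchronized trophozoites set at 2% parasitaemia, 2.5% hematocrit with ethanol-dissolved compounds at various concentrations in hypoxanthine-free RPMI 1640; chloroquine reference in each run. Growth read by [³H]-hypoxanthine incorporation; IC50 versus drug-free controls from curve fitting of dose-response data.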

[4] = Cytotoxicity against mouse J774 cells assessed as cell viability at 1 ug/ml after 24 hrs by MTT assay; type: cell-based; conditions: read-out: Activity; in short: as §1
[5] = Cytotoxicity against mouse J774 cells assessed as cell viability at 10 ug/ml after 24 hrs by MTT assay; type: cell-based; conditions: read-out: Activity; in short: as §1

In the case of `CC(C)(C)OC(=O)N[C@@H](Cc1ccccc1)[C@H](O)CN1CCN(Cc2ccc(F)cc2)CC1`, the viability at 24 h, 100 ug/ml [1] is reported as 90%, the viability at 24 h, 0.1 ug/ml [2] is reported as 100% and the IC50 [3] is reported as 7.5 µg/mL (≈ 16.4 µM). It also gave a viability at 24 h, 1 ug/ml [4] of 100% and a viability at 24 h, 10 ug/ml [5] of 99%.
`CC(C)(C)OC(=O)N[C@@H](Cc1ccccc1)[C@H](O)CN1CCN(Cc2ccc3c(c2)OCO3)CC1` gave a viability at 24 h, 100 ug/ml [1] of 82%, a viability at 24 h, 0.1 ug/ml [2] of 100% and an IC50 [3] of 5.1 µg/mL (≈ 10.5 µM). It also gave a viability at 24 h, 1 ug/ml [4] of 98% and a viability at 24 h, 10 ug/ml [5] of 100%.
Work on `CC(C)(C)OC(=O)N[C@@H](Cc1ccccc1)[C@H](O)CN1CCN(Cc2ccc(N)cc2)CC1` yielded a viability at 24 h, 100 ug/ml [1] of 85%, a viability at 24 h, 0.1 ug/ml [2] of 100% and an IC50 [3] of 15.8 µg/mL (≈ 34.8 µM). The viability at 24 h, 1 ug/ml [4] was 98% and the viability at 24 h, 10 ug/ml [5] was 98%.
With `COc1ccc(CN2CCN(C[C@@H](O)[C@H](Cc3ccccc3)NC(=O)OC(C)(C)C)CC2)cc1` the viability at 24 h, 100 ug/ml [1] was 85%, the viability at 24 h, 0.1 ug/ml [2] was 100% and the IC50 [3] was 6.2 µg/mL (≈ 13.2 µM). For the same compound, the viability at 24 h, 1 ug/ml [4] was 100% and the viability at 24 h, 10 ug/ml [5] was 100%.
For `CC(C)(C)OC(=O)N[C@@H](Cc1ccccc1)[C@H](O)CN1CCNCC1`, the viability at 24 h, 100 ug/ml [1] was 65%, the viability at 24 h, 0.1 ug/ml [2] was 100% and the IC50 [3] was > 50 µg/mL. It also gave a viability at 24 h, 1 ug/ml [4] of 100% and a viability at 24 h, 10 ug/ml [5] of 100%.
Work on `CC(C)(C)OC(=O)N[C@@H](Cc1ccccc1)[C@H](O)CN1CCN(Cc2ccc([N+](=O)[O-])cc2)CC1` yielded a viability at 24 h, 100 ug/ml [1] of 81%, a viability at 24 h, 0.1 ug/ml [2] of 100% and an IC50 [3] of 23.5 µg/mL (≈ 48.5 µM). It also gave a viability at 24 h, 1 ug/ml [4] of 100% and a viability at 24 h, 10 ug/ml [5] of 98%.
For `CC(C)(C)OC(=O)N[C@@H](Cc1ccccc1)[C@H](O)CN1CCN(c2ccccc2)CC1`, the viability at 24 h, 100 ug/ml [1] was 58%, the viability at 24 h, 0.1 ug/ml [2] was 100% and the IC50 [3] was > 50 µg/mL. It also gave a viability at 24 h, 1 ug/ml [4] of 95% and a viability at 24 h, 10 ug/ml [5] of 94%.
For `CC(C)(C)OC(=O)N[C@@H](Cc1ccccc1)[C@H](O)CN1CCN(Cc2ccccc2)CC1`, the viability at 24 h, 100 ug/ml [1] was 100%, the viability at 24 h, 0.1 ug/ml [2] was 95% and the IC50 [3] was 14.9 µg/mL (≈ 33.9 µM). For the same compound, the viability at 24 h, 1 ug/ml [4] was 100% and the viability at 24 h, 10 ug/ml [5] was 100%.
`CC(C)(C)OC(=O)N[C@@H](Cc1ccccc1)[C@H](O)CN1CCN(Cc2ccc(Cl)cc2)CC1` showed a viability at 24 h, 100 ug/ml [1] of 88%, a viability at 24 h, 0.1 ug/ml [2] of 100% and an IC50 [3] of 7.7 µg/mL (≈ 16.2 µM). For the same compound, the viability at 24 h, 1 ug/ml [4] was 100% and the viability at 24 h, 10 ug/ml [5] was 100%.
In the case of `CN1CCN(C[C@@H](O)[C@H](Cc2ccccc2)NC(=O)OC(C)(C)C)CC1`, the viability at 24 h, 100 ug/ml [1] is reported as 100%, the viability at 24 h, 0.1 ug/ml [2] is reported as 94% and the IC50 [3] is reported as > 50 µg/mL. The viability at 24 h, 1 ug/ml [4] was 100% and the viability at 24 h, 10 ug/ml [5] was 100%.
In the case of `COc1ccc(CN2CCN(C[C@@H](O)[C@H](Cc3ccccc3)NC(=O)OC(C)(C)C)CC2)cc1OC`, the viability at 24 h, 100 ug/ml [1] is reported as 83%, the viability at 24 h, 0.1 ug/ml [2] is reported as 100% and the IC50 [3] is reported as 7 µg/mL (≈ 14 µM). It also gave a viability at 24 h, 1 ug/ml [4] of 100% and a viability at 24 h, 10 ug/ml [5] of 100%.
`Cc1cccc(C)c1OCC(=O)N[C@@H](Cc1ccccc1)[C@@H](O)C[C@H](Cc1ccccc1)NC(=O)[C@H](C(C)C)N1CCCNC1=O` [LOPINAVIR] showed an IC50 [3] of 1.7 µg/mL (≈ 2.7 µM).
With `CC(C)(C)NC(=O)[C@@H]1C[C@@H]2CCCC[C@@H]2CN1C[C@@H](O)[C@H](Cc1ccccc1)NC(=O)[C@H](CC(N)=O)NC(=O)c1ccc2ccccc2n1` [SAQUINAVIR] the IC50 [3] was 7 µg/mL (≈ 10.4 µM).
